HTR2A ag – agonists of mouse serotonin 5-HT2A receptor (HTR2A); P35363; CHO-K1 mHTR2A beta-arrestin complementation, luminescence; percent of 30 µM serotonin response; activation, % at 7.6 µM; hit rate 0.66% among 360,000;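 active = activation above a run cutoff, the mean activation of all tested compounds plus 3 SD, cut at about 14% in these data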;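 note: 0% = plate median of compound wells and 100% = 30 µM serotonin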
dFosB activator – activators of mouse delta FosB homodimer. P13346. purified delta FosB, TAMRA-CDK5 oligo fluorescence polarization; percent of positive-control signal above neutral wells. activation, % at 25 µM. hit rate 0.99% among 340,000;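 active = mean activation above about 17%, with every replicate also reaching it, limit read from the data, passing the limit was not always enough; inconclusive = only one of the two conditions met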
Target sequence (P13346 whole entry, looked up): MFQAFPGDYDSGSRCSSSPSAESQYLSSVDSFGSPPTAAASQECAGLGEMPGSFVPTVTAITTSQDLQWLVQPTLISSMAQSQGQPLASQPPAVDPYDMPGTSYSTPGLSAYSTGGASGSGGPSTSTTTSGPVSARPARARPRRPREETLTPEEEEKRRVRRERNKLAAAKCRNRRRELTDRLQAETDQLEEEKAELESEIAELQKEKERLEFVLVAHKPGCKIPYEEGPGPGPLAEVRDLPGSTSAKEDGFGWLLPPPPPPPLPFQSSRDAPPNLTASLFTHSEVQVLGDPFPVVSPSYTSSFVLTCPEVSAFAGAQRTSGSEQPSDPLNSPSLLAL
IMP-1 inh – inhibitors of Pseudomonas aeruginosa IMP-1 metallo-beta-lactamase. purified IMP-1, nitrocefin hydrolysis, epi-absorbance fluorescence. inhibition, % at 5.6 µM. hit rate 0.45% among 290,000;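 active = inhibition above the mean plus 3 SD of all compounds in the same screening run, cut at about 4.5% in these data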;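 note: 0% = IMP-1 with DMSO and 100% = DMSO wells lacking enzyme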
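system = purified recombinant IMP-1 beta-lactamase | amount = 0.2 nM IMP-1, as dispensed | medium = HEPES buffer pH 7.1 with ZnSO4 and Brij 35 | times = 25 °C, 15 min preincubation, 25 min reaction | detection = plate fluorescence quenching by hydrolysis product, ex 480/em 530 nm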
VIM-2 inh – inhibitors of Pseudomonas aeruginosa VIM-2 metallo-beta-lactamase | purified VIM-2, nitrocefin hydrolysis, epi-absorbance fluorescence | inhibition, % at 5.6 µM | hit rate 0.89% among 290,000 | AID 1527;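 active = inhibition above the mean of all tested compounds plus 3 SD, cutoff set per screening run, cut at about 7.5% in these data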;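 note: red hydrolysis product quenches plate fluorescence so inhibitors raise well fluorescence; 0% = enzyme with DMSO and 100% = DMSO without enzyme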
Active calls of the source: *; ? = inconclusive; . = no result shown; ! = a repeat was not active. Rows were chosen to be rich in hits. Some 2.5% of all compounds tested hit in one or more screens of this group.

SMILES	HTR2A ag	dFosB activator	IMP-1 inh	VIM-2 inh
C=CCn1c(O)c(/C=C2/C=c3ccccc3=N2)c(=O)[nH]c1=S	8	4	11*	1
C=CCOC(=O)COc1cc(C)cc2oc(=O)c3c(c12)CCC3	-1	-16	-2	5
CN(Cc1cccc(-c2ccncc2)c1)C(=O)Oc1ccc([N+](=O)[O-])cc1	2	.	.	.
CCN(CC)P(=O)(NC(=O)C(Cl)(Cl)Cl)N(CC)CC.[Cl-].[Cl-].[Cl-].[Nd+3]	2	41*	22*	-1
CC(C)c1ccc(-n2c(O)c(/C=N/NC(=O)c3ccncc3)c(=O)[nH]c2=O)cc1	1	-5	-3	-4
CNC(=O)C[C@H]1CC[C@@H]2NC[C@H](O)COC[C@H]2O1	0	.	.	.
CCOC(=O)[C@]12Cc3cc4ccccc4cc3[C@H]1N(Cc1ccccc1)C(=O)c1ccccc12	-4	.	.	.
CCOC(=O)C1=CC(=C2C(=O)N(CC)C(=S)N(CC)C2=O)c2ccccc2O1	.	.	6.2*	-2
CCCCCN1C(=O)c2cc(OC)ccc2[C@@]2(C(=O)OCC)Cc3cc(Cl)ccc3[C@@H]12	0	.	.	.
O=c1[nH]c(O)c(N=Nc2cc(C(F)(F)F)ccc2Cl)c(=O)[nH]1	0	-10	0	11*
C=CCn1c(O)c(C=NCCN(C)C)c(=O)[nH]c1=O	-1	3	-3	-4
Cc1cc(OCc2ccc([N+](=O)[O-])cc2)c2c3c(c(=O)oc2c1)CCCC3	4	-10	-1	0
O=C(O)c1ccccc1N=Nc1c(O)[nH]c(=O)[nH]c1=O	-1	3	-4	-3
CC(C)(C)n1cc(C(=O)c2ccccc2OCCCF)cn1	4	3	-1	11*
CN1CCC(N(C)c2nc(-c3ccc([N+](=O)[O-])cc3)nc3ccccc23)CC1	-12	30*	-2	9.9*
Cc1cc2c(C(C)C)c(O)c(O)c(C=O)c2c(O)c1-c1c(C)cc2c(C(C)C)c(O)c(O)c(C=O)c2c1O	-1	.	14*!	10*
CC[C@H]1c2ccccc2[C@@H]2CC[C@H]1N2c1ccccc1	0	.	.	.
Cn1c(O)c(/C=C/C=Nc2ccccc2)c(=O)n(C)c1=S	2	?	6.1*	5
CCc1ccc(-n2c(O)c(/C=N/NC(=O)c3ccncc3)c(=O)[nH]c2=O)cc1	-1	-6	13*	-3
Cc1c2ccncc2c(C)c2c1[nH]c1ccccc12	0	55*	-6	2
O=[N+]([O-])c1cccnc1N1CCCNCC1	32*	8	-4	-3
Cc1cc(C=C2C(=O)NC(=S)NC2=O)c(C)n1-c1ccc2c(c1)OCO2	16*	2	-4	-1
NC(Cc1ccc(O)cc1)C(=O)NN=Cc1ccc(N(CCCl)CCCl)cc1 (stereo not drawn)	-9	32*	.	.
Cc1cc(OCC(=O)NCc2ccc(S(N)(=O)=O)cc2)c2c3c(c(=O)oc2c1)CCC3	4	0	-3	9.4*
CC[N+](C)(CC)CCCCOc1ccc2c(c1)C(=O)c1cc(OCCCC[N+](C)(CC)CC)ccc1-2	3	49*	-1	0
SMILES	HTR2A ag	dFosB activator	IMP-1 inh	VIM-2 inh
CSCCC(c1nnnn1C(C)(C)C)N1CCC2(CC1)C(=O)NCN2c1ccccc1 (stereo not drawn)	3	.	.	.
Cc1cc(OCc2nn[nH]n2)c2c3c(c(=O)oc2c1)CCCC3	0	-12	1	9.0*
CN1CCN(C(=O)COc2ccc(-c3nc4ccccc4s3)cc2)CC1	-6	-30	0	7.8*
CCOC(=O)[C@]12Cc3cc(OC)ccc3[C@H]1N(C(C)C)C(=O)c1cc(OC)ccc12	0	.	.	.
C=C1C(=O)OC2CC3(C)OC3C3OC3C3=CC(OC3=O)C12 (stereo not drawn)	-4	.	.	.
Cc1cc(C=C2C(=O)NC(=O)NC2=O)c(C)n1-c1ccc2c(c1)OCO2	2	-5	-2	0
C=CCn1c(O)c(/C(CC)=N/NC(=S)Nc2ccccc2)c(=O)[nH]c1=O	8	-7	-2	8.9*
CN1CCN(C(=O)COc2ccc3ccccc3c2)CC1	0	-9	-1	0
CCOC(=O)[C@]12Cc3cc(OC)ccc3[C@H]1N(C1CCCCC1)C(=O)c1ccccc12	1	.	.	.
CCN1C(=O)C(=Cc2cc(C)n(C3CC3)c2C)C(=O)N(CC)C1=S	1	2	12*	0
CN1C(=O)CN=C(c2ccccc2Cl)c2cc(Br)ccc21	7	0	11*	-2
CC(C)(C)n1cc(C(=O)c2ccc3ccccc3c2O)cn1	3	1	-3	-3
CN1C(=O)CN=C(c2ccc(Cl)cc2)c2cc(Cl)ccc21	-2	-7	0	0

Screening data (PubChem BioAssay)
